Paper PMC3435882 (Molecular imaging and biology : MIB : the official …, 2009)
Bridge positions count the residues as written; N and C are the ends. Square brackets hold non-standard residues; d marks the D form. Peptide text beside a SMILES is read from it. Cy5.5 = cyanine dye Cy5.5, conjugated as the NHS ester; βAla = NCCC(=O)O

How the values were obtained:
[1] = system: gelatinase activity in U87 cell lysates; experiment: Gelatin zymography; assay type: biochemical, human; conditions: U87 cell lysate, doxycycline 100 μM in incubation buffer
Outline: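 U87 cells were lysed in 1% Triton X-100, 50 mM Tris-HCl pH 7.6, 200 mM NaCl, 10 mM CaCl₂, then spun 10 min at 9700 × g. Supernatant was diluted 1:4 in SDS sample buffer, loaded at equal protein and run on 10% gels containing 1 mg/ml gelatin. Gels were washed 4 hr in Triton/CaCl₂ buffer and developed overnight at 37°C (pH 7.6), with doxycycline added, then Coomassie-stained.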

U87 cells [2] = experiment: Fluorescence microscopy, probe uptake in U87 cells; assay type: cell-based, human; conditions: for uptake/binding in U87 cells: 10 μM, 37°C, 5 min
Outline: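 U87 cells grown in DMEM/F-12 with 10% FBS were seeded on cover slips overnight. For blocking, cells were pretreated with doxycycline (5, 25, 100 μM) or unlabelled peptide, then given 10 μM Cy5.5-labelled test compound; uptake samples received the probe alone (10 μM, 37°C, 5 min). After two PBS washes, cells were fixed and stained with 1 μM Sytox Green in 95% ethanol (15 min). Fluorescence microscopy was at ×60.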

PC-3 tumors = assay type: in vivo, mice; conditions: for tumor uptake in intratibial PC-3 tumors: 48 hr after intravenous injection, 15 nmol/mouse
MMP-2 [3] = molecular target: T1, MMP-2 (Homo sapiens, UniProt P08253); experiment: In vitro β-casein degradation assay; assay type: biochemical; conditions: 0, 10, 50, 200 μM; SDS-PAGE
T1 sequence (P08253 110-660): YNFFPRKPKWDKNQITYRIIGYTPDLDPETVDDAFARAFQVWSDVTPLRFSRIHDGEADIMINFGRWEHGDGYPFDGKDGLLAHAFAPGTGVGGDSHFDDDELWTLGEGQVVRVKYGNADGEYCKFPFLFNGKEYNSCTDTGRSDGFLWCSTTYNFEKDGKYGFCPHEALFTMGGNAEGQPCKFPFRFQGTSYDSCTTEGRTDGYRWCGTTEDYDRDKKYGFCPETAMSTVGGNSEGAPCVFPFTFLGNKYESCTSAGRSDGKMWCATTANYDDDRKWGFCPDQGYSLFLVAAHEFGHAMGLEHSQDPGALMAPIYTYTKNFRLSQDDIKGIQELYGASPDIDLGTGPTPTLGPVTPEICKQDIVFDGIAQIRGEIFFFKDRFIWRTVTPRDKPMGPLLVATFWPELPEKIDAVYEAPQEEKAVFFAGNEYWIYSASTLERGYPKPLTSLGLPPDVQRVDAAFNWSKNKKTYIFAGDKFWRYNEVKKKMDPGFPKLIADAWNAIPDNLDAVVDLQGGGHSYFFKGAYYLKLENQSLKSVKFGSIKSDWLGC

U87 brain tumors = experiment: In vivo and ex vivo NIRF imaging of intracranial U87 tumors; set-up: species or system mice; conditions: 24 hr after intravenous administration, 15 nmol/mouse
PC-3 cells = experiment: Fluorescence microscopy, probe uptake in PC-3 cells; assay type: cell-based, human; conditions: 10 μM, 37°C, 5 min
Outline: (§1)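 Cells were kept in DMEM/F-12 with 10% FBS at 37°C, 5% CO₂, seeded on cover slips and incubated overnight. Cy5.5-labelled test compound (10 μM) was added for 5 min at 37°C. Cells were washed twice with PBS, then fixed and nuclear-stained with 1 μM Sytox Green in 95% ethanol for 15 min. Fluorescence microscopy was at ×60.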

A549 cells = experiment: Fluorescence microscopy, probe uptake in A549 cells; assay type: cell-based, human; conditions: 10 μM, 37°C, 5 min
Outline: as §1

U87 cells [4] = experiment: Confocal microscopy of U87 cells; assay type: cell-based, human; conditions: 5 min
Outline: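 U87 cells (1 × 10⁵) on cover slips in 24-well plates were exposed to 10 μM Cy5.5-labelled test compound or free Cy5.5. They were held 5 min at 4°C or 37°C in the dark, then washed twice with PBS. Nuclei were stained with 1 μM Sytox Green. After two more PBS washes, slides were mounted for confocal imaging at emission 693 nm (Cy5.5) and 488 nm (Sytox Green).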

[5] = Stability study in serum-containing culture medium; assay type: in vitro ADME; conditions: DMEM/F-12 with 10% fetal bovine serum, 25°C, over 3 hr, HPLC
Outline: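 Peptides were incubated at 25°C in DMEM/F-12 containing 10% FBS. Aliquots taken at intervals were analysed by reverse-phase C-18 HPLC using an acetonitrile/water gradient with 0.1% TFA and UV detection at 230 nm. Intact-peptide peak area was expressed as a percentage of the 0-min area.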

MMP-2 [6] = molecular target: T1, MMP-2; experiment: In vitro MMP-2 inhibition assay; assay type: biochemical; conditions: MMP-2 Inhibition IC50, APMA-activated MMP-2, 1 hr preincubation at 37°C
Outline: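 Commercial MMP-2 was activated with APMA. Test compound was preincubated with activated enzyme (40 ng/200 μl) for 1 hr at 37°C, then biotinylated gelatinase substrate was added for 1 hr. The mixture was moved to a biotin-binding plate (30 min, 37°C) and washed. Streptavidin-enzyme conjugate and chromogenic substrate followed, and OD at 450 nm gave relative gelatinase activity.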

C[C@H]1c2cccc(O)c2C(=O)C2=C(O)[C@]3(O)C(=O)C(C(N)=O)=C(O)[C@@H](N(C)C)[C@@H]3[C@@H](O)[C@@H]21 [doxycycline, reference compound]
blocking of gelatinase activity in zymography [1]: could be blocked
blocking of Cy5.5-C6 binding to U87 cells (U87 cells [2]; doxycycline 25 and 100 μM followed by Cy5.5-C6 10 μM): partially blocked
blocking of in vivo uptake of Cy5.5-C6 in PC-3 tumors (PC-3 tumors; co-injection with doxycycline (data not shown)): could not be blocked

Cy5.5-c(CTTHWGFTLC)NH2 ({Cy5.5}-CTTHWGFTLC-NH2; disulfide 1-10) [Cy5.5-C1]
uptake/binding in U87 cells (U87 cells [2]): to a less degree
tumor uptake in intratibial PC-3 tumors (PC-3 tumors): tumor targeting could not be detected
inhibition of β-casein degradation by MMP-2 (MMP-2 [3]): inhibited the degradation of β-casein in a dose-dependent manner

Cy5.5-c(KAHWGFTLD)NH2 ({Cy5.5}-KAHWGFTLD-NH2; lactam 1-9) [Cy5.5-C6]
localization to orthotopic U87 gliomas (U87 brain tumors): readily visible
uptake in PC-3 cells (PC-3 cells): taken up
binding to A549 cells (minimal MMP-2 activity) (A549 cells): did not bind
uptake/binding in U87 cells (U87 cells [2]): rapidly taken up
tumor uptake in intratibial PC-3 tumors (PC-3 tumors): clearly visualized
inhibition of β-casein degradation by MMP-2 (MMP-2 [3]): inhibited the degradation of β-casein in a dose-dependent manner
cell uptake at 4°C (U87 cells [4]; 4°C): substantially reduced
cell uptake and distribution at 37°C (U87 cells [4]): distributed to cell cytosol and nuclei

Cy5.5-c(KHGLTWFAD)NH2 ({Cy5.5}-KHGLTWFAD-NH2; also: cyclic, ring type and sites not given here) [Cy5.5-C7]
tumor uptake in intratibial PC-3 tumors (PC-3 tumors): not taken up by the tumors

CC(C)C[C@@H]1NC(=O)[C@H]([C@@H](C)O)NC(=O)[C@H](Cc2ccccc2)NC(=O)CNC(=O)[C@H](Cc2c[nH]c3ccccc23)NC(=O)[C@H](Cc2c[nH]cn2)NC(=O)[C@H]([C@@H](C)O)NC(=O)[C@H]([C@@H](C)O)NC(=O)[C@@H](N)CSSC[C@@H](C(N)=O)NC1=O [C1, c(CTTHWGFTLC)NH2, reference compound] (H-CTTHWGFTLC-NH2; disulfide 1-10)
stability of intact peptide [5]: completely degraded
IC50 (MMP-2 [6]): 30.3 µM

CC(C)C[C@@H]1NC(=O)[C@H]([C@@H](C)O)NC(=O)[C@H](Cc2ccccc2)NC(=O)CNC(=O)[C@H](Cc2c[nH]c3ccccc23)NC(=O)[C@H](Cc2c[nH]cn2)NC(=O)[C@H]([C@@H](C)O)NC(=O)[C@H]([C@@H](C)O)NC(=O)[C@H](C)NC(=O)CCNC1=O [C3, c(ATTHWGFTL-β-Ala)] (cyclo(ATTHWGFTL[βAla]))
IC50 (MMP-2 [6]): 83.9 µM

Cy5.5 [reference compound]
uptake/binding in U87 cells (U87 cells [2]): did not bind to the cells
cell uptake and distribution at 37°C (U87 cells [4]): minimal uptake
